Experimental data: article PMC5901702 (Journal of biomolecular screening, 2012)

How the values were obtained:
[1] = target: T1, rat IDE (Rattus norvegicus, UniProt P35559); assay: Native PAGE mobility shift of rat IDE; assay type: binding; settings: ATP 3 mM
T1 sequence (P35559 1-1019): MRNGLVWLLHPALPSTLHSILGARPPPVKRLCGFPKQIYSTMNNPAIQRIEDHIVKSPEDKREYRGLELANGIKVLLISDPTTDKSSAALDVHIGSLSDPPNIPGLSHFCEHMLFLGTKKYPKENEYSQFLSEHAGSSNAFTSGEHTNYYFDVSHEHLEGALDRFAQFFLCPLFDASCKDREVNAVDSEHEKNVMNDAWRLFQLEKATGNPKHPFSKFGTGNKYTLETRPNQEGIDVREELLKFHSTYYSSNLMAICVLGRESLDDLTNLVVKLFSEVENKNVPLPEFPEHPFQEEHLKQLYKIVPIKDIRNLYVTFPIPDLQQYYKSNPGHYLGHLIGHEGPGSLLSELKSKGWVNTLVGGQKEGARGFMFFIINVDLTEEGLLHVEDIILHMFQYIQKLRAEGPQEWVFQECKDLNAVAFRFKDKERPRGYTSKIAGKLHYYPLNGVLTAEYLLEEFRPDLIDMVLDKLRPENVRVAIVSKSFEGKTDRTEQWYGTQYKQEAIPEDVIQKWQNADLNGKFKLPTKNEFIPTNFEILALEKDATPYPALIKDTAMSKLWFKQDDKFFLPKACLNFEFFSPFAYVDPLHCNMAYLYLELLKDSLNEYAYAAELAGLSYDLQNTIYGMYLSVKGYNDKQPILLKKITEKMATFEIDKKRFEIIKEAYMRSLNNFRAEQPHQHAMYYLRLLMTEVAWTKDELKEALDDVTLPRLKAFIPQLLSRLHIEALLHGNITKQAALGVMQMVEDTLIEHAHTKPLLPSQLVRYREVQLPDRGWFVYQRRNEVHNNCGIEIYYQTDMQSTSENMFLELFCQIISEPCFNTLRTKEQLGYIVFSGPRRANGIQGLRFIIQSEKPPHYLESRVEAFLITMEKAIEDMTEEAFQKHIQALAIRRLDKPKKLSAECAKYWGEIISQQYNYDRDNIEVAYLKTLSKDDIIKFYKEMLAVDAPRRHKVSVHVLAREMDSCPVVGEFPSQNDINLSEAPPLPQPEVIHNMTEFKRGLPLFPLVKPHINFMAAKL
How it was run: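 Rat IDE was preincubated 60 min at 37 °C with compound (100 µM) or ATP (3 mM). It was mixed 1:1 with 2× native sample buffer (0.6 M Tris-HCl pH 6.8, 20% glycerol, bromophenol blue), run on 10% native PAGE at 4 °C and silver-stained.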

[2] = target: T1, rat IDE; assay: ATP effect on rat IDE activity and activators; assay type: biochemical
How it was run: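 Rat IDE (87.7 nM) with 50 µM a-factor–based internally quenched fluorogenic substrate in 50 mM Tris pH 7.5 containing BSA and 1 mM ATP. Compounds were used at optimal levels taken from Tris/BSA dose-response curves. ATP titration (0–10 mM) was also run in 0.1 M KPi pH 7.6 or Tris/BSA. Activity is % of water- or DMSO-treated control, n = 4.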

[3] = target: T1, rat IDE; assay: Dose-response of rat IDE activation; assay type: biochemical; settings: rat IDE activation, a-factor–based substrate
How it was run: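 Rat IDE (10 µg/mL) in 0.1 M KPi pH 7.6 was preincubated 10 min at 37 °C with activator (up to 1 mM), then mixed 1:1 with a-factor–based fluorogenic substrate (50 µM final). Fluorescence (320 ex) was read over 60 min and rate taken from the 15–30 min window. Baseline was subtracted and rates normalized to trypsin/pronase E full digestion. AC50 came from best-fit curves, or [Max]50 where the curve was not sigmoidal.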

native PAGE mobility shift of IDE [1]	ATP-dependent activation of IDE ([2]; KPi buffer, assay conditions used for HTS)	maximum activating concentration ([2]; Tris/BSA buffering system)	dose-response profile [3]	SMILES
did not observe a mobility shift	not observed	approximately 1 mM	–	Nc1ncnc2c1ncn2[C@@H]1O[C@H](COP(=O)(O)OP(=O)(O)OP(=O)(O)O)[C@@H](O)[C@H]1O [ATP, adenosine triphosphate, reference compound]
–	–	–	hormetic response	Cc1ccc(C(=O)Nc2ccc(S(=O)(=O)O)c3cc(S(=O)(=O)O)cc(S(=O)(=O)O)c23)cc1NC(=O)c1cccc(NC(=O)Nc2cccc(C(=O)Nc3cc(C(=O)Nc4ccc(S(=O)(=O)O)c5cc(S(=O)(=O)O)cc(S(=O)(=O)O)c45)ccc3C)c2)c1 [suramin, reference compound]
